Measurements pooled from the literature.
Lines come from different studies, so protocols differ.
Cell line: HepG2
Observed: cell growth or viability

CC(=O)O[C@@H]1[C@@H](OC(C)=O)[C@H](OC(C)=O)CO[C@H]1n1cc(Cn2c(C(=O)/C=C/c3ccc(F)cc3)nc3ccccc32)nn1  IC50 (LDH; 48 h): 1.67 µM
O=C1CS/C(=N\c2cc(C(F)(F)F)ccc2-c2nnc(N3C(=O)CS/C3=N\c3ccc(-c4ccccc4)cc3)s2)N1c1ccc(-c2ccccc2)cc1  IC50 (MTT): 87.7 µM
Nc1ncnc2c1ncn2CCN1C(=O)C(=O)c2cc(Cl)ccc21  IC50 (SRB): 5.62 µM
COc1cc([C@@H]2c3cc4c(cc3[C@@H](O[C@@H]3O[C@@H]5CO[C@@H](C)O[C@H]5[C@H](O)[C@H]3O)[C@H]3COC(=O)[C@H]23)OCO4)cc(OC)c1O  IC50 (MTT): 44.5 µM
CC(C)(C)[C@H](NC(=O)/C=C/c1ccc(OP(=O)(O)O)cc1)C(=O)N1CCC[C@H]1C(=O)N(c1ccccc1)c1ccc(I)cc1  IC50 (CCK-8): 2.23 µM
O=C1CS/C(=N\c2cc(C(F)(F)F)ccc2-c2nnc(N3C(=O)CS/C3=N\c3ccc(Cl)cc3)s2)N1c1ccc(Cl)cc1  IC50 (MTT): 48.1 µM
CC(=O)OC[C@H]1O[C@@H](n2cc(Cn3c(C(=O)/C=C/c4ccc(F)cc4)nc4ccccc43)nn2)[C@H](OC(C)=O)[C@@H](OC(C)=O)[C@H]1OC(C)=O  IC50 (LDH; 48 h): 1.61 µM
COc1ccc(N(Cc2nc(-c3ccc(F)cc3)cs2)C(=O)CCCCCC(=O)NO)cc1  IC50 (MTT; 72 h): 0.97 µM
Fc1ccc2c(-c3ncc(-c4ccccc4)o3)nn(Cc3ccccc3)c2c1  IC50 (48 h): 39.9 µM
CC(=O)c1nc2ccccc2n1Cc1cn([C@@H]2O[C@H](CO)[C@H](O)[C@H](O)[C@H]2O)nn1  IC50 (LDH; 48 h): 1.67 µM
COc1ccc(NC(=S)N/N=C/c2cccc3cc4ccccc4nc23)cc1  IC50 (MTT; 48 h): > 50 µM
C#Cc1cccc(Nc2ncnc3cc(OCCOC)c(OCCOC)cc23)c1  IC50 (LDH; 48 h): 2.07 µM
O=[N+]([O-])c1ccc(NC(=S)N/N=C/c2cccc3cc4ccccc4nc23)cc1  IC50 (MTT; 48 h): > 50 µM
FC(F)(F)c1ccc(-c2nnc(-c3nn(Cc4ccc(Cl)cc4Cl)c4ccccc34)o2)cc1  IC50 (48 h): 304 µM
C/C(=C\C(=O)N[C@H](C(=O)N1CCC[C@H]1C(=O)N(c1ccccc1)c1ccc(I)cc1)C(C)(C)C)c1ccc(OP(=O)(O)O)cc1  IC50 (CCK-8): 6.09 µM
COc1cccc(N=C2SCC(=O)N2c2nnc(-c3ccc(C(F)(F)F)cc3N=C3SCC(=O)N3c3cccc(OC)c3)s2)c1  IC50 (MTT): 80.1 µM
c1ccc(-c2noc(-c3nn(Cc4ccncc4)c4ccccc34)n2)cc1  IC50 (48 h): 32.9 µM
COc1ccc(-c2oc3ccc(O)c(CN4CCCCC4)c3c2C(=O)NCc2cn(Cc3ccccc3)nn2)cc1  IC50 (resazurin; 18 h): 116 µM
O=C1CS/C(=N\c2cc(C(F)(F)F)ccc2-c2nnc(N3C(=O)CS/C3=N\c3ccc(F)cc3)s2)N1c1ccc(F)cc1  IC50 (MTT): 24.1 µM
CN(C)C1CCc2[nH]c3c(C(N)=O)ccc(-c4ccccc4Cl)c3c2C1 (stereo not drawn)  IC50: 0.26 µM
COc1ccc2c(-c3nc(-c4ccccc4)no3)nn(Cc3ccncc3)c2c1  IC50 (48 h): 68.1 µM
O=C1CS/C(=N\c2cc(C(F)(F)F)ccc2-c2nnc(N3C(=O)CS/C3=N\c3cc(O)cc(Br)c3)s2)N1c1cc(O)cc(Br)c1  IC50 (MTT): 70.4 µM
Clc1ccc(Cn2nc(-c3ncc(-c4ccccc4)s3)c3ccccc32)c(Cl)c1  IC50 (48 h): 129 µM
COc1cccc2c1C(=O)c1c(O)c3c(c(O)c1C2=O)C[C@@](O)(C(=O)CO)C[C@@H]3O[C@H]1C[C@H](N)[C@H](O)[C@H](C)O1  IC50: 0.06 µM
CC(=O)OC[C@H]1O[C@@H](n2cc(Cn3c(C(C)=O)nc4ccccc43)nn2)[C@H](OC(C)=O)[C@@H](OC(C)=O)[C@H]1OC(C)=O  IC50 (LDH; 48 h): 3.27 µM
Fc1ccc2c(-c3nnc(Cc4ccccc4)s3)nn(Cc3ccc(Cl)cc3Cl)c2c1  IC50 (48 h): 230 µM
O=C1CS/C(=N\c2cc(C(F)(F)F)ccc2-c2nnc(N3C(=O)CS/C3=N\c3ccc(F)c(O)c3)s2)N1c1ccc(F)c(O)c1  IC50 (MTT): 22.5 µM
FC(F)(F)CN1CC(n2cc(Oc3ccn4nc(Cl)cc4n3)cn2)C1  IC50: > 512 µM
CSc1ccccc1-c1ccc(C(N)=O)c2[nH]c3c(c12)CC(N)CC3 (stereo not drawn)  IC50: 0.15 µM
N=C(CC(O)c1cc2c(F)cc(F)cc2c2cc(C(F)(F)F)ccc12)Nc1ccc(F)c(F)c1 (stereo not drawn)  IC50 (neutral red; 24 h): 7.8 µM
Fc1ccc2c(-c3nnc(Cc4ccccc4)[nH]3)nn(Cc3ccc(Cl)cc3Cl)c2c1  IC50 (48 h): 21.2 µM
COc1cccc(NC(=S)N/N=C/c2cccc3cc4ccccc4nc23)c1  IC50 (MTT; 48 h): > 50 µM
C#CCOc1ccc2oc(-c3ccc(OC)cc3)c(C(=O)OCC)c2c1CN1CCCCC1  IC50 (resazurin): 34.5 µM
Cc1cccc([N+](=O)[O-])c1N=C1SCC(=O)N1c1nnc(-c2ccc(C(F)(F)F)cc2N=C2SCC(=O)N2c2c(C)cccc2[N+](=O)[O-])s1  IC50 (MTT): 50.1 µM
CC(C)c1nc(N(C)S(C)(=O)=O)nc(-c2ccc(F)cc2)c1/C=C/[C@@H](O)C[C@@H](O)CC(=O)O  IC50 (MTT; 24 h): 59.1 µg/mL
c1ccc(Oc2ccc(Nc3c4c(nc5ccccc35)CCC4)cc2)cc1  IC50 (resazurin; 72 h): 9.45 µM
COc1ccc(N(Cc2csc(-c3ccc(C)cc3)n2)C(=O)CCCCCC(=O)NO)cc1  IC50 (MTT; 72 h): 0.19 µM
CCOc1ccc(Nc2c3c(nc4ccccc24)CCC3)cc1  IC50 (resazurin; 72 h): 11.3 µM
c1ccc(Cc2nnc(-c3nn(Cc4ccccc4)c4ccccc34)o2)cc1  IC50 (48 h): 68.6 µM
COc1cc([C@@H]2c3cc4c(cc3[C@@H](O[C@@H]3O[C@@H]5CO[C@@H](C)O[C@H]5[C@H](O)[C@H]3O)[C@H]3COC(=O)[C@H]23)OCO4)cc(OC)c1O  IC50 (MTT; 75 h): 45.9 µM
O=C1CSC(=Nc2cc(C(F)(F)F)ccc2-c2nnc(N3C(=O)CSC3=Nc3ccc([N+](=O)[O-])cc3)s2)N1c1ccc([N+](=O)[O-])cc1  IC50 (MTT): 73.1 µM
Fc1ccc(NC(=S)N/N=C/c2cccc3cc4ccccc4nc23)cc1  IC50 (MTT; 48 h): > 50 µM
